# Screening data: PubChem, several laboratories
# TNAP inh hi DEA – blocks human TNAP under high phosphate acceptor concentration; P05186; purified TNAP, CDP-star luminescence, 1 M DEA; inhibition, % at 20 µM; 200,000 compounds, 0.03% hits; AID 1135;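 active means over 50% inhibition of tissue-nonspecific alkaline phosphatase at 20 µM in the single-dose screen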;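 further: plate controls were DMSO wells for no effect and EDTA-quenched wells as full inhibition for full effect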
# PERK inhibitor – inhibitors of human PERK kinase. inhibition, % at 5.6 µM. CHO PERK-DD fusion, SEAP luminescence translation reporter. AID 1416. 220,000 compounds, 0.17% hits;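 active means inhibition above the mean inhibition of all tested compounds plus 3 SD, set separately per screening campaign, cut at about 2.9% in these data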;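 further: PERK kinase domain activated by AP20187 dimerizer at 100 nM; 0% = DMSO with dimerizer and 100% = rapamycin at 8.4 µM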
# TNAP inh noacc – TNAP (human) inhibition, acceptor-free conditions; P05186; purified TNAP, CDP-star luminescence, 30 min; inhibition, % at 20 µM; 200,000 compounds, 0.26% hits; AID 1012;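 active means tissue-nonspecific alkaline phosphatase inhibition above about 50% at 20 µM in the single-dose screen, limit read from the data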;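 further: 0% = DMSO negative control and 100% = EDTA positive control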
# p97 ATPase inh – human p97 ATPase inhibition; P55072; recombinant p97 ATPase, Kinase-Glo ATP luminescence, 3 h; inhibition, % at 8 µM; 220,000 compounds, 0.42% hits; AID 1481; in the data active means inhibition above about 15%;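 further: 0% = DMSO vehicle and 100% = wells lacking enzyme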
# Target sequence (P55072 whole entry, looked up): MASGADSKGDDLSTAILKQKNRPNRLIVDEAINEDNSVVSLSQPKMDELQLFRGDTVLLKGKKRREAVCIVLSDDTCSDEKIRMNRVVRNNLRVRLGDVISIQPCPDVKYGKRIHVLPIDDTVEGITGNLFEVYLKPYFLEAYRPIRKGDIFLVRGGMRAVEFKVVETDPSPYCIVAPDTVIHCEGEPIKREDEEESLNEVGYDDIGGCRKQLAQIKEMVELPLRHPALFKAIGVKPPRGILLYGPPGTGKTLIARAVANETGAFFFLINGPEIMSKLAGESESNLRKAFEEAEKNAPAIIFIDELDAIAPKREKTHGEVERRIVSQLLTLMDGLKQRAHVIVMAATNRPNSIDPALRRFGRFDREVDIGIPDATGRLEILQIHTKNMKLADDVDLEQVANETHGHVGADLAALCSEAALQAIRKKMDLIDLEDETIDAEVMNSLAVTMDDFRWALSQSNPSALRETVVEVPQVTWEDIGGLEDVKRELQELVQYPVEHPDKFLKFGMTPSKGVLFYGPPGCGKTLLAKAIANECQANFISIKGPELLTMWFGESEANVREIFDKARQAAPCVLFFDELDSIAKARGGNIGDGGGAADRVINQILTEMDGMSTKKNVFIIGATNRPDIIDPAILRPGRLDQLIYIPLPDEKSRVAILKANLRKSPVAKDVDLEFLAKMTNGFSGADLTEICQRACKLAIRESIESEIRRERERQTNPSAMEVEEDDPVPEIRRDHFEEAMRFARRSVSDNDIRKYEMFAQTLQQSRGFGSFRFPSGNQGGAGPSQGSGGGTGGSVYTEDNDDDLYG
# TNAP act hiacc – increases human TNAP activity under high phosphate acceptor concentration. P05186. purified TNAP, CDP-star luminescence, 1 M DEA, 30 min; active compounds read high; 0 = EDTA background, 1 = DMSO-only activity. 200,000 tested, under 10 active. activation factor at 20 µM;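 active means activation factor at least 2 at 20 µM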
#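 Test system – human TNAP · Doses – 20 µM single point · Incubation – 30 min, room temperature · Signal – luminescent substrate turnover signal · Read-out basis – activation factor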
# DTT redox prof – compounds producing H2O2 with reducing agent – biochemical, NIH compound library profiling, artefact control for MLSCN library redox annotation, primary screen; 200,000 compounds, 0.03% hits; activation, % at 10 µM; AID 878; DTT-dependent redox cycling H2O2, phenol red/HRP absorbance; 100% = 100 µM peroxide control, 0% = buffer;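 active means activation of at least 50% relative to the plate's high and low controls in the primary single-dose screen; inactive means activation below 50%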;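 further: compound incubated with DTT at 0.8 mM final as the reducing agent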
# * marks the source's active call; other numbers are inactive results; . = not tested or not shown; ! = a repeat was not active. Hits are enriched below; roughly 0.86% of the tested compounds scored in any of these assays.
SMILES,TNAP inh hi DEA,PERK inhibitor,TNAP inh noacc,p97 ATPase inh,TNAP act hiacc,DTT redox prof
O=C(O)c1ccccc1SCC(=O)N1CCCCC1,-7,0,-12,4,1.1,2
O=C(Nc1ncccn1)C1CCCCC1,-4,1,-5,4,1,-1
CCc1ccccc1NC(=O)c1cccc(NC(=O)/C=C/c2ccco2)c1,-2,0,-14,1,1,0
CN(C)c1ccc(/C=C2\C(=O)N(c3ccc([N+](=O)[O-])cc3)N=C2N2CCOCC2)cc1,.,0,.,23*,.,1
Cc1ccc(/C=C/C(=O)OCC(=O)NCCN2C(=O)CSC2=O)o1,-2,3.2*,-25,8,1,-1
CC(=O)NCc1c(Cl)cccc1-n1cccc1,-2,3.3*,-5,5,1,1
COC(=O)C(N)Cc1ccc(O)c(O)c1 (stereo not given),4,1,47,2,1,0
O=C(Cn1cc2c(n1)CCCC2)NCC1CCCO1 (stereo not given),-4,3.2*,-12,-1,1,0
O=C(Nc1n[nH]c(C2CCCCC2)n1)C1CCCCC1,-1,0,72*,6,1,3
CC(/C=N/N1CCN(Cc2ccccc2)CC1)=C\c1ccccc1,-2,1,-4,9,1,-1
Cc1ccc(NC(=O)C(=O)NCc2ccc(/C=C(/C#N)C(=O)NCc3cccnc3)o2)cc1C,3,0,-2,4,1,0
Nc1ccc2c(c1)C(=O)C(=O)c1ccccc1-2,2,0,-10,31*,1,31
O=c1[nH]cnc2sc3c(c12)CCC3,.,1,.,0,.,.
CCOC(=O)c1ncn2c1CN(C)C(=O)c1cc(F)ccc1-2,-4,3.1*!,-7,2,1,-1
CSCC(CO)NS(=O)(=O)c1ccc(C)cc1 (stereo not given),.,2.9*,.,-2,.,.
Cc1ccc(/C=N/Nc2nc(N3CCOCC3)nc(N3CCOCC3)n2)o1,-2,1,-12,0,1,-2
Cc1ccc(/C=N/NC(=O)NC23CC4CC(CC(C4)C2)C3)o1,.,0,.,3,.,.
Cc1ccc(C(C)C)c(OC/C(O)=C(\C#N)c2nc3ccccc3[nH]2)c1,.,-1,.,-1,.,.
COCCCn1c(SCC(=O)Nc2sc3c(c2C#N)CCCC3)nnc1-c1ccncc1,55*,-1,27,2,0.4,1
C/C(=N\NC(=O)CSCc1ccccc1Cl)c1cc(O)ccc1O,6,-1,75*,3,0.9,6
O=C(Cc1ccccc1)NC(NCCc1ccccc1)C(Cl)(Cl)Cl (stereo not given),-1,0,1,2,1,2
Cc1cc(C)c(NC(=O)NC(=O)C(Cl)(Cl)Cl)c(C)c1,0,3.5*,-2,3,1,0
Cc1ccc(NC(=O)CCSc2nnc(C)s2)cc1,-1,2.9*,-6,1,1,2
COc1ccc(-c2[nH]ncc2CN(C)CCN2CCOCC2)cc1F,-11,3.0*,14,3,1.1,-2
O=C(CSc1ncn[nH]1)Nc1nc(-c2ccccc2)cs1,-8,1,84*,5,1.1,1
SMILES,TNAP inh hi DEA,PERK inhibitor,TNAP inh noacc,p97 ATPase inh,TNAP act hiacc,DTT redox prof
COCCNC(=O)CN(C(=O)Cn1nnc2ccccc21)c1cccc(C)c1C,-7,1,-10,5,1.1,-2
CCOC(=O)CC1=NN(c2ccccc2)C(=O)/C1=C\c1ccc(OC)cc1OC,2,1,3,1,1,0
CC(C)C(=O)NC(=S)Nc1ccccn1,-8,2,0,20*,1.1,2
Cn1cc(NC(=O)Nc2ccc(C(F)(F)F)cc2)c(C(F)(F)F)n1,.,3.9*,.,-10,.,.
O=C1C2C3C=CC(C3)C2C(=O)N1c1n[nH]c(-c2ccccc2)n1 (stereo not given),-2,1,96*,6,1,0
Cc1cc(C(=O)NCC(=O)OCC(=O)NCCc2ccccc2)ccc1[N+](=O)[O-],2,2,-8,1,1,0
COC(=O)c1ccccc1NC(=O)Cn1ccnc1,1,1,-7,2,1,-2
COc1ccc(-c2cc(C(=O)NCc3cn(C)nc3C)c3ccccc3n2)cc1OC,1,-1,-6,4,1,0
COC(=O)C(C)(C)ONC(=O)Nc1ccccc1[N+](=O)[O-],1,1,-14,4,1,-2
CCCN(CCC)C(C)C(=O)NCC1(c2ccccc2)CCCC1 (stereo not given),-6,-1,-5,-4,1.1,-1
Cc1ccc(S(=O)(=O)n2nc(OC(=O)c3ccco3)cc2N)cc1,.,0,.,1,.,0
COCCCNC(=O)c1cc(S(=O)(=O)N2CCOCC2)ccc1SCc1cccc(OC)c1OC,2,0,10,-1,1,-2
O=C(NNc1ccccc1[N+](=O)[O-])Nc1cccc(Cl)c1,.,0,.,7,.,.
COc1cc(C(c2c(C)[nH][nH]c2=O)c2c(C)[nH][nH]c2=O)ccc1OCc1ccc([N+](=O)[O-])cc1,11,0,-56,1,0.9,0
N=C(N)SCc1ccccn1,-2,2,51*,4,1,3
CCCCN(CC)CCNC(=O)CN(C)S(=O)(=O)c1ccc2c(c1)c(=O)n(C)c(=O)n2C,-5,1,-5,15*,1.1,-1
S=c1nc(-c2sccc2OCc2ccc(Cl)cc2Cl)[nH][nH]1,0,-1,-84,-8,1,-2
CC(C)=C1C(=O)NN(c2ccc(F)c(Cl)c2)C1=O,-7,2,-12,20*,1.1,2
c1ccc(-c2n[nH]c3c2CCC3)cc1,-3,0,73*,-4,1,1
CCOc1ccc(C(=O)N/N=C/c2ccc(-c3ccc(S(=O)(=O)Nc4ncccn4)cc3)o2)cc1,-8,1,5,4,1.1,-1
Nc1ccc2oc(-c3ccccc3Cl)cc(=O)c2c1O,5,0,5,10,0.9,1
CCN(CC)c1ccc(/C=C2\CCC(/C=C(\C#N)C(=O)Nc3ccccc3F)=C2N2CCOCC2)cc1,47,1,53*,2,0.5,8
CC1CC1C(=O)Nc1cc(S(=O)(=O)N2CCOCC2)ccc1N1CCCC1 (stereo not given),-3,0,-12,-3,1,0
Cn1cnnc1SCc1ccc(C(=O)N=Nc2c(O)n(C)c3ccccc23)cc1,-3,-1,6,0,1,-1
O=C(O)Cn1ccnc1,-2,2.9*,-3,5,1,0
COc1ccc2c(c1)CCc1c-2n[nH]c1C(=O)O,-3,1,86*,2,1,-2
C#CCOCCOCCOCCNc1nc(N2CCN(C(=O)C(Cc3ccc(O)cc3)n3cc(C(N)CC(C)C)nn3)CC2)nc(N2CCN(C(=O)C(Cc3cc4ccccc4[nH]3)n3cc(C(N)C(C)CC)nn3)CC2)n1 (stereo not given),-10,1,-61,14,1.1,-1
O=C1c2ccccc2C(=O)N1Cc1ccccn1,-4,2,-8,6,1,-1
N#C/C(=C\c1c[nH]c2ccccc12)C(N)=O,.,1,.,7,.,.
